TRPC6 inh = mouse TRPC6 channel inhibition; Q61143; HEK293-TRPC6, membrane potential dye, ACh-evoked depolarization; stronger effect = lower value; B-score at 10 µM; hit rate 1.1% among 310,000; AID 2553;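 active = B-score under library mean minus 3 SD, initial fluorescence not abnormally high, positive integrated signal ratio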;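 also: B-score derived from integrated fluorescence ratio over the kinetic read; more negative B-score means stronger inhibition of depolarization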
TRPC4 PAM = TRPC4 (mouse) allosteric potentiation; Q9QUQ5; HEK293 TRPC4beta/mu-opioid, DAMGO EC20, Fluo-4 Ca2+ flux; stronger effect = higher value; B-score at 10 µM; hit rate 0.42% among 310,000; AID 2227;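 active = B-score of calcium response area above 5 SD of library B-scores, with initial fluorescence ratio within 5 SD of library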
TRPC4 agonist = activators of mouse TRPC4 channel. AID 2237. HEK293 TRPC4beta/mu-opioid, Fluo4 calcium fluorescence; stronger effect = higher value. hit rate 0.49% among 310,000. B-score at 10 µM;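 active = B-score above 5 SD of library B-scores, and initial fluorescence ratio not above library mean plus 5 SD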;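 also: positive B-score marks a calcium rise read as TRPC4 activation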
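System – HEK293 cells stably co-expressing mouse TRPC4beta and mu-opioid receptor · Signal – Fluo4 calcium-sensitive dye fluorescence, kinetic, 1 Hz baseline · Benchmarks – buffer (low) and maximal DAMGO (high) · Read-out – B score of integrated fluorescence ratio per well · Incubation – dye loading 45 min room temperature, 110 s kinetic read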
TRPC4 inh = blocks the mouse TRPC4 cation channel. Q9QUQ5. HEK293 TRPC4beta/mu-opioid, DAMGO-evoked Fluo4 calcium flux; stronger effect = lower value. B-score at 10 µM. hit rate 0.39% among 300,000. AID 2247;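 active = B-score over 3 SD under the library average, no early fluorescence shift, positive overall ratio signal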
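Assay system: HEK293 cells with stable TRPC4beta plus mu-opioid receptor expression; Probe or stimulus: DAMGO in two steps, submaximal then maximal; Dosing: single-point compound dosing; Measured by: Fluo4 calcium-dye fluorescence, kinetic read; Read-out basis: B score from integrated Fluo4 fluorescence ratio.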
TRPC6 activator = mouse TRPC6 channel activation. Q61143. HEK293-TRPC6 membrane potential dye fluorescence; stronger effect = higher value. B-score at 10 µM. hit rate 0.13% among 310,000. AID 2550;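 active = B-score of the integrated fluorescence ratio above library mean plus 3 SD, and starting fluorescence ratio within library mean plus 5 SD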;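 also: higher score means more depolarization so channel activation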
TRPC4 spec 2 = mouse TRPC4 off-target activity of TRPC6 inhibitors, second screen; shares compounds with TRPC6 inh; HEK293 TRPC4/MOR, membrane potential dye fluorescence; channel activated by saturating DAMGO dose; inhibition, % at 10 µM; hit rate 42% among 920; AID 2776;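 active = compounds whose fluorescence signal differed from control wells by over 3 SD, either direction, in both duplicate plates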
TRPC4 spec = selectivity of TRPC6 inhibitors: effect on mouse TRPC4 | hit rate 61% among 920 | AID 2777 | shares compounds with TRPC6 inh | activity change, negative = inhibition, % at 10 µM | HEK293 TRPC4/mu-opioid, membrane potential fluorescence;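 active = rise or fall in signal beyond 3 SD of buffer-only wells in both replicate plates, either sign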;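 also: integrated kinetic ratio of fluorescence range over baseline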
HEK293 MPD ctr 2-1 = parental HEK293 nonspecific activity of TRPC6 inhibitors, second screen. signal change vs control, % at 10 µM. AID 2779. shares compounds with TRPC6 inh. parental HEK293 membrane potential dye fluorescence; maximal acetylcholine challenge after compound addition. hit rate 31% among 920;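 active = membrane potential signal moving either way by over 3 SD of the maximum-effect control, in both duplicate plates, meaning non-specific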
HEK293 MPD ctr-1 = checks TRPC6 inhibitor effects in parental HEK293 cells; shares compounds with TRPC6 inh; parental HEK293 membrane potential dye fluorescence; membrane potential signal change, % at 10 µM; hit rate 60% among 920; AID 2780;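 active = membrane potential signal shifting up or down by more than 3 SD of buffer-only wells, on both duplicate plates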
HEK293 MPD ctr-2 = checks TRPC6 modulator effects in parental HEK293 cells | shares compounds with TRPC6 inh | membrane potential dye fluorescence | membrane potential signal change, % at 10 µM | hit rate 51% among 2,400 | AID 488924;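 active = membrane potential signal moves up or down beyond 5 SD from buffer-only wells, on both duplicate plates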
HEK293 MPD ctr 2-2 = parental HEK293 nonspecific activity of TRPC6 modulators, second screen. hit rate 14% among 2,400. membrane potential dye fluorescence; after compound, maximal acetylcholine stimulation. shares compounds with TRPC6 inh. AID 488926. inhibition, % at 10 µM;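 active = membrane potential signal drops by more than 5 SD from the mean control signal, in both duplicate plates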
TRPC4/MOR mod = selectivity of TRPC6 modulators against mouse TRPC4; AID 488927; percent change from control (negative = decrease, positive = increase), % at 10 µM; hit rate 69% among 2,400; HEK293 TRPC4/mu-opioid, membrane potential fluorescence; shares compounds with TRPC6 inh;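 active = membrane potential signal moved up or down beyond 5 SD of buffer control wells, in both duplicate plates, actives on both sides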
TRPC4/MOR inh 2 = mouse TRPC4 off-target activity of TRPC6 modulators, second screen; hit rate 55% among 2,400; HEK293 TRPC4/mu-opioid, membrane potential dye fluorescence; stimulated with maximal-effect DAMGO; shares compounds with TRPC6 inh; AID 488928; inhibition, % at 10 µM;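 active = drop in membrane potential signal beyond 5 SD of the control wells in both duplicate plates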;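 also: TRPC4 counter screen for TRPC6 hits run under conditions tuned for TRPC6 not TRPC4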
TRPC6 block conf = confirmation of mouse TRPC6 inhibitors | hit rate 43% among 3,300 | inhibition, % at 10 µM | shares compounds with TRPC6 inh | HEK293-TRPC6, membrane potential dye, ACh-evoked depolarization;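 active = fluorescence ratio falls more than 5 SD below the full-stimulation control mean, in both duplicate runs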;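 also: integrated fluorescence ratio of peak minus minimum over baseline after agonist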
TRPC6 act confirm = confirmation of mouse TRPC6 activators. activation, % at 10 µM. shares compounds with TRPC6 inh. hit rate 11% among 2,800. HEK293-TRPC6 membrane potential dye fluorescence, FDSS. AID 488961;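 active = ratio signal rise beyond 5 SD above unstimulated control wells' mean, seen in both duplicate runs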
Of the large screens only hits and unclear results are named; the others gave an inactive call (follow-up assays come after a bar, where shown). In the library only some 2.3% were active in any assay of this set; here they are far more common.

Cc1ccc(N(C)S(=O)(=O)c2ccc(-c3cnc(C4CC4)o3)cc2)cc1	none
CCCc1ncc(C(O)(c2ccccc2)c2ccccc2)n1C	TRPC6 inh -8.76 | TRPC4 spec 2 inactive | TRPC4 spec 21.8% | HEK293 MPD ctr 2-1 inactive | HEK293 MPD ctr-1 15.5% | TRPC6 block conf 57.6%
COc1ccc(CCNC(=O)C(=O)NCC2OCCN2S(=O)(=O)c2cc(F)ccc2F)cc1OC (centres undefined)	none
O=C(O)c1ccc(Cl)c(S(=O)(=O)N(Cc2ccccc2)c2ccc(F)cc2)c1	TRPC6 activator 17 | HEK293 MPD ctr-2 140% | HEK293 MPD ctr 2-2 inactive | TRPC4/MOR mod 22% | TRPC4/MOR inh 2 inactive | TRPC6 block conf inactive | TRPC6 act confirm 144%
O=C(NCCCNCCCNC(=O)c1ccc(/C=N/O)nc1)c1ccc(/C=N/O)nc1	none
CC1CCCN1CC#CC(O)(c1ccccc1)c1ccccc1 (centres undefined)	TRPC6 inh -8.7, TRPC4 inh -7 | TRPC4 spec 2 inactive | TRPC4 spec 4.5% | HEK293 MPD ctr 2-1 -44% | HEK293 MPD ctr-1 8.2% | TRPC6 block conf 82%
CCOC(=O)Cc1csc(SCC(=O)NC2CCC(C)CC2)n1 (centres undefined)	none
c1ccc(C[n+]2cccc3c4ccccc4ccc32)cc1	TRPC6 inh -9.7 | HEK293 MPD ctr-2 -274% | HEK293 MPD ctr 2-2 71% | TRPC4/MOR mod -46% | TRPC4/MOR inh 2 64% | TRPC6 block conf 68% | TRPC6 act confirm inactive
Cc1ccc2cc(C=O)c(N3CCOCC3)nc2c1C	none
C#CCOCCOCCOCCNc1nc(N2CCN(C(=O)[C@H]([C@@H](C)CC)n3cc([C@@H](N)CO)nn3)CC2)nc(N2CCN(C(=O)[C@H]([C@@H](C)CC)n3cc([C@@H](N)Cc4ccc(O)cc4)nn3)CC2)n1	none
COc1ccccc1OCc1ccc(C(=O)N2CCCCC2)o1	TRPC6 inh -5.2 | HEK293 MPD ctr-2 inactive | HEK293 MPD ctr 2-2 inactive | TRPC4/MOR mod inactive | TRPC4/MOR inh 2 inactive | TRPC6 block conf inactive | TRPC6 act confirm inactive
COc1ccc(C2CC(c3ccccc3)=NN2C(=O)CSc2nnnn2-c2cccc(C)c2)cc1 (centres undefined)	none
COc1ccc(CN2CC(C(N)=O)Oc3ccccc32)cc1F (centres undefined)	none
Cc1c(CCOC(=O)CC23CC4CC(CC(C4)C2)C3)sc[n+]1Cc1ccccc1	TRPC6 inh -5.3, TRPC4 inh -6 | HEK293 MPD ctr-2 inactive | HEK293 MPD ctr 2-2 inactive | TRPC4/MOR mod inactive | TRPC4/MOR inh 2 40% | TRPC6 block conf 56% | TRPC6 act confirm inactive

Screening results: PubChem BioAssay, Johns Hopkins Ion Channel Center
